The structures appear in SMILES notation.

Experiment [1] relates to L02. The experiment is described as follows: Antiproliferative activity against human HL-7702 cells after 48 hrs by MTT assay. Format: functional, cell-based. Conditions: L02, 48 h; call rule not given here. In outline: (§1)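 MTT read-out of antiproliferative activity across cancer lines HepG-2, NCI-H460, MGC-803, A549 and MG-63 and normal liver line HL-7702. IC50 given as mean ± S.D. of three separate experiments, each run in triplicate.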
Background: Formazan colour is commonly taken as a measure of viable cells.

Experiment [2] is described as follows: Inhibition of TNF-alpha induced NF-kappaB activation in human A549 cells after 7 hrs by Bright-Glo luciferase reporter gene assay. Format: cell-based. In outline:
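A549 cells transiently cotransfected with an NF-κB-Luc reporter and stimulated with TNF-α. Luciferase read-out of inhibition gives IC50, the mean of at least three independent experiments each with triplicates.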
On the technique in general: In a reporter assay the amount or activity of a reporter protein is the signal.

Experiment [3] has as its system HepG2. The experiment is described as follows: Antiproliferative activity against human HepG2 cells after 48 hrs by MTT assay. In kind it is functional, cell-based. Particulars: HepG2, 48 h. In outline: as §1
The subject of experiment [4] is NCI-H460. In words: Antiproliferative activity against human NCI-H460 cells after 48 hrs by MTT assay. Format: functional, cell-based. Conditions: NCI-H460, 48 h. In outline:
as §1

Experiment [5] deals with MGC-803. The experiment is described as follows: Antiproliferative activity against human MGC803 cells after 48 hrs by MTT assay. Format: functional, cell-based. Particulars: MGC-803, 48 h. In outline:
as §1

Experiment [6] relates to A549. The experiment is described as follows: Antiproliferative activity against human A549 cells after 48 hrs by MTT assay. Conditions: A549, 48 h. In kind it is functional, cell-based. A digest of the protocol: as §1
The subject of experiment [7] is MG-63. The experiment is described as follows: Antiproliferative activity against human MG63 cells after 48 hrs by MTT assay. Format: functional, cell-based. Particulars: MG-63, 48 h. A digest of the protocol: as §1
[8] abbreviates: Homo sapiens, A549, 7 h, read-out: IC50.

For the compound `CCOP(=O)(OCC)C(Nc1ccc(CC(=O)NCCCNC(=O)[C@@]2(C)CC[C@]3(C)CC[C@]4(C)C(=CC(=O)[C@@H]5[C@@]6(C)CC[C@H](OC(C)=O)C(C)(C)[C@@H]6CC[C@]54C)[C@@H]3C2)cc1)c1ccc(Br)cc1` (some centres undefined), the IC50 (commonly the point on the concentration scale where inhibition reaches its midpoint) was greater than 50 µM in experiment [1]; 28.4 µM in experiment [2] (setting [8]); 23.6 µM in experiment [3]; 17.1 µM in experiment [4]; 29.9 µM in experiment [5]; 20.5 µM in experiment [6]. In addition, in experiment [7], the half-maximal inhibitory concentration (IC50) is 21.3 µM.

As for `CCOP(=O)(OCC)C(Nc1ccc(CC(=O)NCCCNC(=O)[C@@]2(C)CC[C@]3(C)CC[C@]4(C)C(=CC(=O)[C@@H]5[C@@]6(C)CC[C@H](OC(C)=O)C(C)(C)[C@@H]6CC[C@]54C)[C@@H]3C2)cc1)c1cccc(F)c1` (some centres undefined), the IC50 in experiment [1] was greater than 50 µM; in experiment [2] (setting [8]), greater than 30 µM; in experiment [3], 37.7 µM; in experiment [4] it was 29.5 µM; in experiment [5], 27.2 µM; in experiment [6] it was 34 µM. Also, the IC50 in experiment [7] is greater than 50 µM.

As to `CCOP(=O)(OCC)C(Nc1ccc(CC(=O)NCCCCNC(=O)[C@@]2(C)CC[C@]3(C)CC[C@]4(C)C(=CC(=O)[C@@H]5[C@@]6(C)CC[C@H](O)C(C)(C)[C@@H]6CC[C@]54C)[C@@H]3C2)cc1)c1cccc(F)c1` (some centres undefined), the IC50 in experiment [1] is greater than 50 µM; in experiment [2] (setting [8]), greater than 30 µM; in experiment [3], greater than 50 µM; in experiment [4], greater than 50 µM; in experiment [5], greater than 50 µM; in experiment [6] it was greater than 50 µM. The IC50 in experiment [7] was greater than 50 µM.

Regarding `CCOP(=O)(OCC)C(Nc1ccc(CC(=O)NCCCNC(=O)[C@@]2(C)CC[C@]3(C)CC[C@]4(C)C(=CC(=O)[C@@H]5[C@@]6(C)CC[C@H](O)C(C)(C)[C@@H]6CC[C@]54C)[C@@H]3C2)cc1)c1cccc(OC)c1` (some centres undefined), the IC50 in experiment [1] is greater than 50 µM; in experiment [2] (a549), “Not Active”; in experiment [3] it was greater than 50 µM; in experiment [4], greater than 50 µM; in experiment [5] it was 45.2 µM; in experiment [6] it was greater than 50 µM. Besides, inhibition in experiment [7] was half-maximal at 46.6 µM (IC50).

Consider `CCOP(=O)(OCC)C(Nc1ccc(CC(=O)NCCCCNC(=O)[C@@]2(C)CC[C@]3(C)CC[C@]4(C)C(=CC(=O)[C@@H]5[C@@]6(C)CC[C@H](OC(C)=O)C(C)(C)[C@@H]6CC[C@]54C)[C@@H]3C2)cc1)c1ccc(Br)cc1` (some centres undefined), for which the IC50 was greater than 50 µM in experiment [1]; 11.1 µM in experiment [2] (setting [8]); 19.8 µM in experiment [3]; 10.2 µM in experiment [4]; 17.4 µM in experiment [5]; 17.3 µM in experiment [6]. For the same compound, half-maximal inhibition in experiment [7] (IC50) was put at 19.2 µM.

For the compound `CCOP(=O)(OCC)C(Nc1ccc(CC(=O)NCCCNC(=O)[C@@]2(C)CC[C@]3(C)CC[C@]4(C)C(=CC(=O)[C@@H]5[C@@]6(C)CC[C@H](O)C(C)(C)[C@@H]6CC[C@]54C)[C@@H]3C2)cc1)c1ccc(F)cc1` (some centres undefined), the half-maximal inhibitory concentration (IC50) in experiment [1] was greater than 50 µM; in experiment [2] (setting [8]), 8.89 µM; in experiment [3] it was 29.1 µM; in experiment [4], 17.3 µM; in experiment [5] it was 20.5 µM; in experiment [6], 17.9 µM. For the same compound, the IC50 in experiment [7] came out at 16.5 µM.

On to `CCOP(=O)(OCC)C(Nc1ccc(CC(=O)NCCCCNC(=O)[C@@]2(C)CC[C@]3(C)CC[C@]4(C)C(=CC(=O)[C@@H]5[C@@]6(C)CC[C@H](OC(C)=O)C(C)(C)[C@@H]6CC[C@]54C)[C@@H]3C2)cc1)c1cccc(OC)c1` (some centres undefined), for which the IC50 in experiment [1] is greater than 50 µM; in experiment [2] (setting [8]), 23.4 µM; in experiment [3], 35.3 µM; in experiment [4] it was 27.4 µM; in experiment [5] it was 32.9 µM; in experiment [6] it was 27.2 µM. Also, it took 36.6 µM to reach half-maximal inhibition in experiment [7] (IC50).

Turning to `CCOP(=O)(OCC)C(Nc1ccc(CC(=O)NCCCCNC(=O)[C@@]2(C)CC[C@]3(C)CC[C@]4(C)C(=CC(=O)[C@@H]5[C@@]6(C)CC[C@H](OC(C)=O)C(C)(C)[C@@H]6CC[C@]54C)[C@@H]3C2)cc1)c1ccc(OC)cc1` (some centres undefined), the IC50 was greater than 50 µM in experiment [1]; 2.01 µM in experiment [2] (setting [8]); 15.3 µM in experiment [3]; 14.1 µM in experiment [4]; 16.3 µM in experiment [5]; 15.2 µM in experiment [6]. The compound also had an IC50 in experiment [7] of 13.9 µM.

Consider `CCOP(=O)(OCC)C(Nc1ccc(CC(=O)NCCCCNC(=O)[C@@]2(C)CC[C@]3(C)CC[C@]4(C)C(=CC(=O)[C@@H]5[C@@]6(C)CC[C@H](OC(C)=O)C(C)(C)[C@@H]6CC[C@]54C)[C@@H]3C2)cc1)c1cccc(Br)c1` (some centres undefined), for which the IC50 is greater than 50 µM in experiment [1]; 27.1 µM in experiment [2] (setting [8]); 48.2 µM in experiment [3]; 47.6 µM in experiment [4]; 41.8 µM in experiment [5]; 39.6 µM in experiment [6]. In experiment [7], this compound returned an IC50 greater than 50 µM.

As for `CCOP(=O)(OCC)C(Nc1ccc(CC(=O)NCCCNC(=O)[C@@]2(C)CC[C@]3(C)CC[C@]4(C)C(=CC(=O)[C@@H]5[C@@]6(C)CC[C@H](OC(C)=O)C(C)(C)[C@@H]6CC[C@]54C)[C@@H]3C2)cc1)c1ccc(OC)cc1` (some centres undefined), the IC50 in experiment [1] is greater than 50 µM; in experiment [2] (setting [8]), 5.03 µM; in experiment [3], 19.3 µM; in experiment [4], 18.8 µM; in experiment [5], 18.2 µM; in experiment [6], 19.3 µM. In experiment [7], this compound had an IC50 of 19.1 µM.

As for `CCOP(=O)(OCC)C(Nc1ccc(CC(=O)NCCCNC(=O)[C@@]2(C)CC[C@]3(C)CC[C@]4(C)C(=CC(=O)[C@@H]5[C@@]6(C)CC[C@H](O)C(C)(C)[C@@H]6CC[C@]54C)[C@@H]3C2)cc1)c1cccc(F)c1` (some centres undefined), the IC50 in experiment [1] was greater than 50 µM; in experiment [2] (a549), “Not Active”; in experiment [3], greater than 50 µM; in experiment [4] it was greater than 50 µM; in experiment [5], greater than 50 µM; in experiment [6] it was greater than 50 µM. Moreover, the IC50 in experiment [7] was greater than 50 µM.

Regarding `CC[C@@]1(O)C(=O)OCc2c1cc1n(c2=O)Cc2cc3cc(O)ccc3nc2-1` [HYDROXYCAMPTOTHECIN], the IC50 in experiment [1] was 10.2 µM; in experiment [4] it was 10.1 µM; in experiment [5], 9.71 µM; in experiment [6] it was 9.13 µM; in experiment [7] it was 10.7 µM.

Consider `CCOP(=O)(OCC)C(Nc1ccc(CC(=O)NCCCCNC(=O)[C@@]2(C)CC[C@]3(C)CC[C@]4(C)C(=CC(=O)[C@@H]5[C@@]6(C)CC[C@H](OC(C)=O)C(C)(C)[C@@H]6CC[C@]54C)[C@@H]3C2)cc1)c1ccccc1` (some centres undefined), for which the IC50 in experiment [1] is greater than 50 µM; in experiment [2] (setting [8]) it was 13.2 µM; in experiment [3], 26.3 µM; in experiment [4] it was 13.2 µM; in experiment [5] it was 15.2 µM; in experiment [6], 23.1 µM. This compound also gave an IC50 in experiment [7] of 20.2 µM.

As to `CCOP(=O)(OCC)C(Nc1ccc(CC(=O)NCCCNC(=O)[C@@]2(C)CC[C@]3(C)CC[C@]4(C)C(=CC(=O)[C@@H]5[C@@]6(C)CC[C@H](O)C(C)(C)[C@@H]6CC[C@]54C)[C@@H]3C2)cc1)c1ccc(OC)cc1` (some centres undefined), the concentration for half-maximal inhibition (IC50) in experiment [1] was greater than 50 µM; in experiment [2] (setting [8]), 17.1 µM; in experiment [3], 36.8 µM; in experiment [4] it was 29.4 µM; in experiment [5], 25.7 µM; in experiment [6], 23.1 µM. In addition, the IC50 in experiment [7] came to 23.6 µM.

With `CCOP(=O)(OCC)C(Nc1ccc(CC(=O)NCCCNC(=O)[C@@]2(C)CC[C@]3(C)CC[C@]4(C)C(=CC(=O)[C@@H]5[C@@]6(C)CC[C@H](O)C(C)(C)[C@@H]6CC[C@]54C)[C@@H]3C2)cc1)c1ccc(Br)cc1` (some centres undefined), the IC50 in experiment [1] was greater than 50 µM; in experiment [2] (setting [8]), greater than 30 µM; in experiment [3], 35.6 µM; in experiment [4], 20.3 µM; in experiment [5], 35.7 µM; in experiment [6], 31.9 µM. Besides, half-maximal inhibition in experiment [7] (IC50) required 25.1 µM.

For the compound `CCOP(=O)(OCC)C(Nc1ccc(CC(=O)NCCCCNC(=O)[C@@]2(C)CC[C@]3(C)CC[C@]4(C)C(=CC(=O)[C@@H]5[C@@]6(C)CC[C@H](O)C(C)(C)[C@@H]6CC[C@]54C)[C@@H]3C2)cc1)c1ccc(OC)cc1` (some centres undefined), the IC50 in experiment [1] is greater than 50 µM; in experiment [2] (setting [8]) it was 13.1 µM; in experiment [3] it was 32.2 µM; in experiment [4] it was 24 µM; in experiment [5], 22.2 µM; in experiment [6] it was 25.2 µM. In experiment [7], half-maximal inhibition (IC50) was put at 17.2 µM.

Turning to `CCOP(=O)(OCC)C(Nc1ccc(CC(=O)NCCCNC(=O)[C@@]2(C)CC[C@]3(C)CC[C@]4(C)C(=CC(=O)[C@@H]5[C@@]6(C)CC[C@H](OC(C)=O)C(C)(C)[C@@H]6CC[C@]54C)[C@@H]3C2)cc1)c1cccc(Br)c1` (some centres undefined), the IC50 was greater than 50 µM in experiment [1]; greater than 30 µM in experiment [2] (setting [8]); greater than 50 µM in experiment [3]; greater than 50 µM in experiment [4]; greater than 50 µM in experiment [5]; greater than 50 µM in experiment [6]. Further, the IC50 in experiment [7] is greater than 50 µM.

With `CCOP(=O)(OCC)C(Nc1ccc(CC(=O)NCCCNC(=O)[C@@]2(C)CC[C@]3(C)CC[C@]4(C)C(=CC(=O)[C@@H]5[C@@]6(C)CC[C@H](O)C(C)(C)[C@@H]6CC[C@]54C)[C@@H]3C2)cc1)c1cccc(Br)c1` (some centres undefined), the IC50 in experiment [1] was greater than 50 µM; in experiment [2] (a549), “Not Active”; in experiment [3], greater than 50 µM; in experiment [4], greater than 50 µM; in experiment [5], greater than 50 µM; in experiment [6], greater than 50 µM. In addition, the IC50 in experiment [7] was greater than 50 µM.
